Assay results: ChEMBL document CHEMBL5724801, “EUbOPEN Chemogenomics Library - Multiplex” (2024)
Values joined by “and” are separate entries in the source; they are usually repeats but may differ in a detail not shown here. Equal entries are not always repeated.

Test system: U2OS
Test: Multiplex assay against U2OS
Type: toxicity, cell-based
Conditions: human
Summary of the method: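 Per cents of healthy-nucleus cells form the tubulin, mitochondrial-mass and membrane-permeability phenotype values. Live cells were stained at seeding with Hoechst33342, BioTracker Green Microtubule Cytoskeleton Dye, MitoTracker Red and Annexin V Alexa Fluor 680. After compound addition they were imaged on a CQ1 microscope at 37°C and 5% CO2, and CellPathfinder machine-learning gating split them into Hoechst high-intensity objects or normal cells, normal cells into healthy, pyknosed or fragmented nuclei, and pyknosed cells into mitotic or apoptotic.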

[1] = 12 h, 1 µM, compound concentration 1 uM
[2] = 12 h, 10 µM, compound concentration 10 uM
[3] = 24 h, 1 µM, compound concentration 1 uM
[4] = 24 h, 10 µM, compound concentration 10 uM
[5] = 48 h, 1 µM, compound concentration 1 uM
[6] = 48 h, 10 µM, compound concentration 10 uM

Q: What does the source list for C[C@H]1[C@H]2CC[C@H]3[C@@H]4CC=C5C[C@@H](N(C)C)CC[C@]5(C)[C@H]4CC[C@]23CN1C [CONESSINE]?
A: Population Apoptotic (%) [1]: 80% and 58%; Population Fragmented Nuclei (%) [1]: 23% and 16%; Population Healthy Nuclei (%) [1]: 70% and 73%; Population Hoechst High Intensity Objects (%) [1]: 2% and 1%; Population Membrane Permeable-Phenotype (%) [1]: 5%; Population Mitochondria Different-Phenotype (%) [1]: 1% and 2%; Population Mitotic Cells (%) [1]: 20% and 41%; Population Normal (%) [1]: 97% and 98%; Population Pyknosed Nuclei (%) [1]: 6% and 9%; Population Tubulin-Different-Phenotype (%) [1]: 2% and 3%; Total Cell Count [1]: 248 and 124; Population Apoptotic (%) [2]: 55% and 100%; Population Fragmented Nuclei (%) [2]: 19% and 17%; Population Healthy Nuclei (%) [2]: 71% and 68%; Population Hoechst High Intensity Objects (%) [2]: 2% and 0%; Population Membrane Permeable-Phenotype (%) [2]: 5% and 8%; Population Mitochondria Different-Phenotype (%) [2]: 0% and 5%; Population Normal (%) [2]: 97% and 99%; Population Pyknosed Nuclei (%) [2]: 8% and 13%; Population Tubulin-Different-Phenotype (%) [2]: 1% and 6%; Total Cell Count [2]: 237 and 107; Population Apoptotic (%) [3]: 90% and 100%; Population Fragmented Nuclei (%) [3]: 18% and 11%; Population Healthy Nuclei (%) [3]: 74% and 81%; Population Hoechst High Intensity Objects (%) [3]: 2% and 1%; Population Membrane Permeable-Phenotype (%) [3]: 6% and 8%; Population Mitochondria Different-Phenotype (%) [3]: 1% and 5%; Population Mitotic Cells (%) [3]: 9% and 0%; Population Normal (%) [3]: 97% and 98%; Population Pyknosed Nuclei (%) [3]: 7%; Population Tubulin-Different-Phenotype (%) [3]: 3% and 7%; Total Cell Count [3]: 307 and 153; Population Apoptotic (%) [4]: 65% and 100%; Population Fragmented Nuclei (%) [4]: 20% and 19%; Population Healthy Nuclei (%) [4]: 71%; Population Hoechst High Intensity Objects (%) [4]: 2% and 4%; Population Membrane Permeable-Phenotype (%) [4]: 2% and 10%; Population Mitochondria Different-Phenotype (%) [4]: 0% and 4%; Population Normal (%) [4]: 97% and 95%; Population Pyknosed Nuclei (%) [4]: 7% and 8%; Population Tubulin-Different-Phenotype (%) [4]: 1% and 9%; Total Cell Count [4]: 265 and 134; Population Apoptotic (%) [5]: 83% and 86%; Population Fragmented Nuclei (%) [5]: 16%; Population Healthy Nuclei (%) [5]: 79% and 73%; Population Hoechst High Intensity Objects (%) [5]: 2%; Population Membrane Permeable-Phenotype (%) [5]: 4%; Population Mitochondria Different-Phenotype (%) [5]: 2% and 0%; Population Mitotic Cells (%) [5]: 16% and 13%; Population Normal (%) [5]: 97%; Population Pyknosed Nuclei (%) [5]: 4% and 9%; Population Tubulin-Different-Phenotype (%) [5]: 1% and 2%; Total Cell Count [5]: 430 and 227; Population Apoptotic (%) [6]: 89% and 85%; Population Fragmented Nuclei (%) [6]: 19% and 15%; Population Healthy Nuclei (%) [6]: 73% and 72%; Population Hoechst High Intensity Objects (%) [6]: 1% and 6%; Population Membrane Permeable-Phenotype (%) [6]: 4% and 9%; Population Mitochondria Different-Phenotype (%) [6]: 2% and 5%; Population Mitotic Cells (%) [6]: 10% and 15%; Population Normal (%) [6]: 98% and 93%; Population Pyknosed Nuclei (%) [6]: 7% and 12%; Population Tubulin-Different-Phenotype (%) [6]: 3% and 6%; Total Cell Count [6]: 370 and 175

Q: With C[C@H](N)COC(=O)[C@@H](CCCCN)NC(=O)Cc1c(-c2ccc3ccccc3c2)[nH]c2c1ccc1ccccc12 as the compound, how does the “Population Apoptotic (%)” value [1] read?
A: Its value is 73% and 75%.

Q: And the “Population Fragmented Nuclei (%)” value [1]?
A: Its value is 26% and 14%.

Q: And the “Population Healthy Nuclei (%)” value [1]?
A: Its value is 66% and 78%.

Q: What about the “Population Hoechst High Intensity Objects (%)” value [1] of the same compound?
A: Its value is 3% and 0%.

Q: What about the “Population Membrane Permeable-Phenotype (%)” value [1] of the same compound?
A: The value was 6% and 4%.

Q: What about the “Population Mitochondria Different-Phenotype (%)” value [1] of the same compound?
A: Its value is 3% and 2%.

Q: What about the “Population Mitotic Cells (%)” value [1] of the same compound?
A: Its value is 26% and 25%.

Q: And the “Population Normal (%)” value [1]?
A: Its value is 96% and 99%.

Q: What about the “Population Pyknosed Nuclei (%)” value [1] of the same compound?
A: The value was 6%.

Q: And the “Population Tubulin-Different-Phenotype (%)” value [1]?
A: The value was 3% and 4%.

Q: What about the “Total Cell Count” value [1] of the same compound?
A: The value was 244 and 128.

Q: What about the “Population Apoptotic (%)” value [2] of the same compound?
A: Its value is 78% and 50%.

Q: What about the “Population Fragmented Nuclei (%)” value [2] of the same compound?
A: Its value is 23% and 24%.

Q: What about the “Population Healthy Nuclei (%)” value [2] of the same compound?
A: Its value is 69% and 73%.

Q: And the “Population Hoechst High Intensity Objects (%)” value [2]?
A: Its value is 2% and 0%.

Q: What about the “Population Mitochondria Different-Phenotype (%)” value [2] of the same compound?
A: The value was 1% and 3%.

Q: What about the “Population Mitotic Cells (%)” value [2] of the same compound?
A: Its value is 21% and 50%.

Q: And the “Population Normal (%)” value [2]?
A: Its value is 97% and 100%.

Q: And the “Population Pyknosed Nuclei (%)” value [2]?
A: The value was 7% and 1%.

Q: And the “Population Tubulin-Different-Phenotype (%)” value [2]?
A: Its value is 3% and 5%.

Q: What about the “Total Cell Count” value [2] of the same compound?
A: Its value is 279 and 106.

Q: What about the “Population Apoptotic (%)” value [3] of the same compound?
A: The value was 83% and 90%.

Q: And the “Population Fragmented Nuclei (%)” value [3]?
A: Its value is 22% and 16%.

Q: And the “Population Healthy Nuclei (%)” value [3]?
A: The value was 68% and 77%.

Q: And the “Population Hoechst High Intensity Objects (%)” value [3]?
A: Its value is 2% and 1%.

Q: And the “Population Membrane Permeable-Phenotype (%)” value [3]?
A: The value was 3% and 6%.

Q: What about the “Population Mitochondria Different-Phenotype (%)” value [3] of the same compound?
A: The value was 1%.

Q: What about the “Population Mitotic Cells (%)” value [3] of the same compound?
A: The value was 16% and 10%.

Q: What about the “Population Normal (%)” value [3] of the same compound?
A: Its value is 97% and 98%.

Q: And the “Population Pyknosed Nuclei (%)” value [3]?
A: The value was 8% and 5%.

Q: What about the “Population Tubulin-Different-Phenotype (%)” value [3] of the same compound?
A: Its value is 2% and 3%.

Q: What about the “Total Cell Count” value [3] of the same compound?
A: The value was 292 and 170.

Q: And the “Population Apoptotic (%)” value [4]?
A: The value was 81% and 100%.

Q: And the “Population Fragmented Nuclei (%)” value [4]?
A: Its value is 19% and 17%.

Q: And the “Population Healthy Nuclei (%)” value [4]?
A: The value was 73% and 79%.

Q: And the “Population Hoechst High Intensity Objects (%)” value [4]?
A: The value was 2%.

Q: What about the “Population Membrane Permeable-Phenotype (%)” value [4] of the same compound?
A: Its value is 5% and 11%.

Q: And the “Population Mitochondria Different-Phenotype (%)” value [4]?
A: The value was 1% and 3%.

Q: And the “Population Mitotic Cells (%)” value [4]?
A: The value was 18% and 0%.

Q: And the “Population Normal (%)” value [4]?
A: The value was 97%.

Q: What about the “Population Pyknosed Nuclei (%)” value [4] of the same compound?
A: The value was 6% and 2%.

Q: And the “Population Tubulin-Different-Phenotype (%)” value [4]?
A: The value was 2% and 6%.

Q: What about the “Total Cell Count” value [4] of the same compound?
A: Its value is 337 and 142.

Q: And the “Population Apoptotic (%)” value [5]?
A: Its value is 79% and 73%.

Q: And the “Population Fragmented Nuclei (%)” value [5]?
A: The value was 16% and 17%.

Q: And the “Population Healthy Nuclei (%)” value [5]?
A: The value was 78% and 73%.

Q: And the “Population Hoechst High Intensity Objects (%)” value [5]?
A: Its value is 1% and 2%.

Q: And the “Population Membrane Permeable-Phenotype (%)” value [5]?
A: Its value is 2% and 3%.

Q: What about the “Population Mitochondria Different-Phenotype (%)” value [5] of the same compound?
A: The value was 2% and 4%.

Q: And the “Population Mitotic Cells (%)” value [5]?
A: Its value is 20% and 26%.

Q: And the “Population Normal (%)” value [5]?
A: The value was 98% and 97%.

Q: What about the “Population Pyknosed Nuclei (%)” value [5] of the same compound?
A: The value was 5% and 8%.

Q: What about the “Population Tubulin-Different-Phenotype (%)” value [5] of the same compound?
A: The value was 2% and 1%.

Q: And the “Total Cell Count” value [5]?
A: The value was 440 and 231.

Q: What about the “Population Apoptotic (%)” value [6] of the same compound?
A: Its value is 90%.

Q: What about the “Population Fragmented Nuclei (%)” value [6] of the same compound?
A: The value was 14% and 16%.

Q: What about the “Population Healthy Nuclei (%)” value [6] of the same compound?
A: The value was 74% and 77%.

Q: What about the “Population Hoechst High Intensity Objects (%)” value [6] of the same compound?
A: The value was 4%.

Q: And the “Population Membrane Permeable-Phenotype (%)” value [6]?
A: The value was 6% and 16%.

Q: What about the “Population Mitochondria Different-Phenotype (%)” value [6] of the same compound?
A: Its value is 1% and 2%.

Q: And the “Population Mitotic Cells (%)” value [6]?
A: Its value is 9% and 10%.

Q: And the “Population Normal (%)” value [6]?
A: Its value is 95%.

Q: And the “Population Pyknosed Nuclei (%)” value [6]?
A: The value was 10% and 5%.

Q: And the “Population Tubulin-Different-Phenotype (%)” value [6]?
A: Its value is 2% and 6%.

Q: And the “Total Cell Count” value [6]?
A: The value was 505 and 184.
